Among the data in ChEMBL document CHEMBL2321688, “Acyclic nucleoside phosphonates containing a second phosphonate group are potent inhibitors of 6-oxopurine phosphoribosyltransferases and have antimalarial activity” (J Med Chem, 2013) are Ki, CC50 and IC50 values, retold here.

Series [1] can be described thus: Inhibition of Plasmodium falciparum HGXPRT. The method in brief: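 PfHGXPRT purified by a published procedure. Ki from Hanes' plots with guanine fixed at 60 μM and PRib-PP varied (2-1000 μM) according to Km(app); one concentration of each inhibitor.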
The nature of series [2]: Inhibition of Plasmodium vivax N-terminal hexahistidine-tagged HGPRT. The method in brief: (§1)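 N-terminal hexa-histidine tagged enzymes purified to homogeneity by IMAC. Ki from Hanes' plots with guanine fixed at 60 μM and PRib-PP varied (2-1000 μM) according to Km(app); one concentration of each inhibitor.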
The target of series [3] is T1, Hypoxanthine-guanine phosphoribosyltransferase (Homo sapiens, UniProt P00492).
T1 sequence (P00492 whole entry): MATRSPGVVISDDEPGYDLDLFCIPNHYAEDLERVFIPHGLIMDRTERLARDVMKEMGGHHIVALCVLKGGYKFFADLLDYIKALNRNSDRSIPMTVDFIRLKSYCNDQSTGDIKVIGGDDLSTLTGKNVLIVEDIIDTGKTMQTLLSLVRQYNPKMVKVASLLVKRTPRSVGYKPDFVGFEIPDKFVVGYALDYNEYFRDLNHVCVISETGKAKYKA
The series can be described thus: Inhibition of human N-terminal hexahistidine-tagged HGPRT. An outline of the steps:
as §1

Series [4] is described as follows: Cytotoxicity against thioguanine-resistant human C32TG cells harboring HGPRT deletion mutant assessed as inhibition of cell proliferation after 4 days by Coulter counter analysis. In kind it is cell-based. The method in brief: (§2)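 Cell proliferation in human A549 lung carcinoma, C32 melanoma and C32-TG (thioguanine-resistant, HGPRT-deficient C32 mutant) cells. Seeded at 7,500 (A549) or 15,000 (C32, C32-TG) cells per well; serial compound dilutions added 24 hr later. Four days at 37 °C, then trypsinized and counted by Coulter Counter. CC50 = concentration giving 50% proliferation versus untreated cells, by extrapolation; mean ± SEM of two or three independent tests.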

Series [5] can be described thus: Cytotoxicity against human A549 cells assessed as inhibition of cell proliferation after 4 days by Coulter counter analysis. In kind it is cell-based. The method in brief:
as §2

Series [6] is described as follows: Cytotoxicity against human C32 cells assessed as inhibition of cell proliferation after 4 days by Coulter counter analysis. It counts as cell-based. An outline of the steps:
as §2

The subject of series [7] is Plasmodium falciparum. Description: Antimalarial activity against chloroquine and pyrimethamine-resistant early trophozoite stage of Plasmodium falciparum W2 in human red blood cells assessed as [3H]hypoxanthine uptake after 96 hrs. In kind it is functional, organism-based. The method in brief: (§3)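 P. falciparum cultured in RPMI-1640-LPLF with 10% human plasma, sorbitol-synchronised; assay started with >90% rings at 0.5% parasitaemia, 2% haematocrit in hypoxanthine-free medium. Ten 2-fold serial dilutions for 96 h, [3H]-hypoxanthine (0.2 µCi/well) added at ~48 h. IC50 from non-linear regression of incorporation versus log concentration; three independent experiments, mean ± SD.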

The test system of series [8] is Plasmodium falciparum. The series can be described thus: Antimalarial activity against wild type early trophozoite stage of Plasmodium falciparum D6 in human red blood cells assessed as [3H]hypoxanthine uptake after 96 hrs. It counts as functional, organism-based. The method in brief:
as §3

A word on the Ki: it is a dissociation constant, usually derived from enzyme kinetics or from competition with a known ligand. A low value points to higher affinity. What is called CC50 is the concentration at which the toxic effect on the cells reaches its halfway point. The term IC50 denotes the point on the concentration scale where inhibition reaches its midpoint.

In the case of `O=c1[nH]cnc2c1ncn2CC(COCP(=O)(O)O)COCP(=O)(O)O`, the Ki in series [1] was found to be 5 µM; in series [2], 2 µM; in series [3], 1 µM.

Turning to `CCOC(=O)[C@H](Cc1ccccc1)NP(=O)(COCC(COCP(=O)(N[C@@H](Cc1ccccc1)C(=O)OCC)N[C@@H](Cc1ccccc1)C(=O)OCC)Cn1cnc2c(=O)[nH]c(N)nc21)N[C@@H](Cc1ccccc1)C(=O)OCC`, the 50% cytotoxic concentration (CC50) at 96 h is 109 µM in series [4], greater than 300 µM in series [5] and 130 µM in series [6]. The IC50 is 7.1 µM in the series on Plasmodium falciparum [7] and 9.7 µM in the series with Plasmodium falciparum [8].

`CCCCCCCCCCCCCCCCOCCCOP(=O)(O)CCOCCn1cnc2c(=O)[nH]c(N)nc21`: the CC50 at 96 h is 36 µM in series [4], 61 µM in series [5] and 61 µM in series [6]. The IC50 in the series with Plasmodium falciparum [7] was found to be 4.7 µM; in the series with Plasmodium falciparum [8], 7.6 µM.

In the case of `Nc1nc2c(ncn2CC(COCCP(=O)(O)O)OCCP(=O)(O)O)c(=O)[nH]1` (centres undefined), the inhibition constant (Ki) is 0.5 µM in series [1], 0.7 µM in series [2] and 0.6 µM in series [3].

With `Nc1nc2c(ncn2CC(COCP(=O)(O)O)COCP(=O)(O)O)c(=O)[nH]1`, the 50% cytotoxic concentration (CC50) at 96 h in series [4], in series [5] and in series [6] was greater than 300 µM in each case. Also, the inhibitory constant (Ki) in series [1] came out at 0.07 µM; in series [2], 0.6 µM; in series [3] it was 0.03 µM.

With `Nc1nc2c(ncn2CCOCCP(=O)(O)O)c(=O)[nH]1`, the CC50 at 96 h in series [4], in series [5] and in series [6] was greater than 300 µM each time. In addition, the concentration for half-maximal inhibition (IC50) in the series on Plasmodium falciparum [8] was 242 µM.

For `Nc1nc2c(ncn2C(COCP(=O)(O)O)COCP(=O)(O)O)c(=O)[nH]1`, the Ki was determined as 2 µM in series [1], 18 µM in series [2] and 37 µM in series [3].

Turning to `CCOC(=O)[C@H](Cc1ccccc1)NP(=O)(COCC(COCP(=O)(N[C@@H](Cc1ccccc1)C(=O)OCC)N[C@@H](Cc1ccccc1)C(=O)OCC)Cn1cnc2c(=O)[nH]cnc21)N[C@@H](Cc1ccccc1)C(=O)OCC`, the CC50 at 96 h is 55 µM in series [4], 101 µM in series [5] and 41 µM in series [6]. Further, the IC50 in the series on Plasmodium falciparum [7] was 4 µM; in the series with Plasmodium falciparum [8], 3.8 µM.

For the compound `CCCCCCCCCCCCCCCCOCCCOP(=O)(CCOCCn1cnc2c(=O)[nH]c(N)nc21)OCCCOCCCCCCCCCCCCCCCC`, the 50% cytotoxic concentration (CC50) at 96 h in series [4], in series [5] and in series [6] was greater than 300 µM in each case. Moreover, the IC50 with Plasmodium falciparum [7] was determined as 68 µM; in the series on Plasmodium falciparum [8] it was 59 µM.

Regarding `CCOC(=O)[C@H](C)NP(=O)(CCOCCn1cnc2c(=O)[nH]c(N)nc21)N[C@@H](C)C(=O)OCC`, the 50% cytotoxic concentration (CC50) at 96 h in series [4], in series [5] and in series [6] was greater than 300 µM in each case. The IC50 with Plasmodium falciparum [7] came out at 48 µM; in the series with Plasmodium falciparum [8] it was 42 µM.
